# NALP1 inh: blocks the NALP1 inflammasome reconstituted in yeast | AID 2071 | 0.61% of 280,000 active | S. cerevisiae NALP1/ASC/caspase-1 growth, X-gal OD620, 72 h | inhibition, % at 10 µM; in the data active means inhibition mostly above about 24%, no sharp cut-off; inactive means mostly below about 32%
# Lmaj promast: Leishmania major promastigote growth inhibition | inhibition, % at 10 µM | Leishmania major promastigotes, resazurin fluorescence viability | 9% of 200,000 active; in the data active means inhibition above about 50%;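 further: promastigotes grown with compound for 44 hours at 28 °C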
# NALP3 yeast inh: inhibitors of NALP3 inflammasome in yeast; Yeast reconstituted NLRP3/ASC/caspase-1, beta-gal luminescence, 24 h; inhibition, % at 10 µM; 0.39% of 330,000 active; AID 2825;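 active means inhibition of 50% or more; inactive means inhibition below 50%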;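 further: plate controls were induced DMSO wells for no effect and uninduced yeast grown without galactose for full effect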
# PolyA inh: blocks polyadenylation in yeast reporter cells | S. cerevisiae SKY197-pL101 polyadenylation reporter, beta-gal luminescence; efflux-impaired pdr1/pdr3 knockout yeast; score 100 = 6 SD above DMSO | activity score, % at 12 µM | 0.02% of 300,000 active | AID 1875;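 active means lowest replicate activity score at least 50, where 100 means six control SD above control mean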;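 further: yeast exposed to compound for 9 h at 30 °C; higher score means more reporter readthrough which indicates perturbed polyadenylation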
# Calb FLC: C. albicans growth modulation with fluconazole; C. albicans CaCi-2 + fluconazole, Alamar Blue growth, 48 h; growth inhibition, % (no concentration beside the values); 0.57% of 300,000 active; AID 1979;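 active means growth inhibition above about 58% in most replicates, limit read from the data, passing the limit was not always enough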;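 further: all wells also contain fluconazole at 8 µg/ml as a sub-toxic cotreatment; 0% = median of DMSO wells and 100% = median of geldanamycin control wells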
# T cruzi repl: T. cruzi replication inhibition. 1.4% of 300,000 active. inhibition, % (concentration not given with the values). T. cruzi beta-gal in NIH3T3, luminescence, 90 h;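 active means mean inhibition across valid replicates above about 55%, limit read from the data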;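 further: signal also drops with host cell toxicity which is not excluded here; 0% = plate median of DMSO wells and 100% = zero luminescence signal; higher percent means less beta-gal luminescence so fewer parasites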
#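 Incubation – ≥90 h infection period, 3 h prior cell attachment · System – NIH/3T3 fibroblasts plus reporter T. cruzi · Doses – compound pinned at 50 nL/well, DMSO · Read-out basis – percent inhibition of parasite-derived β-gal signal · Signal – luminescent β-galactosidase signal after 60 min lysis · Also added – 5000 T. cruzi trypomastigotes/well · Medium – Low-serum DMEM with 2% FBS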
# Active calls of the source: *; ? = inconclusive; nt = no result given. This excerpt belongs to a sample that is enriched for hits.
SMILES,NALP1 inh,Lmaj promast,NALP3 yeast inh,PolyA inh,Calb FLC,T cruzi repl
Clc1cccc(OCCN2CCNCC2)c1,37,100*,18,16,5,58*
Cc1cccc(C(=O)NC(=S)NNC(=O)COc2ccc(Cl)cc2)c1,13,-1,24,-15,?,-5
Cc1cccc(N(CC(=O)NC2CCCCC2)C(=O)CCC(=O)Nc2nccs2)c1,13,nt,6,-4,-2,-7
CCCCn1c(N)c(NCC)c(=O)[nH]c1=O,11,-2,15,nt,nt,nt
COc1cccc(C2c3c(C)nn(-c4ccc([N+](=O)[O-])cc4)c3N=C3C(=O)Nc4ccccc4N32)c1 (configuration not stated),30*,65*,17,-6,45,63*
CCc1ccc(C(=O)CN2C(=O)NC3(CCCCCC3)C2=O)cc1,nt,nt,40,nt,nt,nt
Cc1ccc(Nc2nnc(SC(C)C(=O)NCC3CCCO3)s2)cc1 (configuration not stated),nt,nt,15,nt,nt,nt
Cc1cc(NCCCn2ccnc2)n2nc(C)c(-c3ccccc3)c2n1,14,14,2,11,26,28
CCCn1ncc(CN2CCCC(C(=O)c3cccc(OC(C)C)c3)C2)c1C (configuration not stated),-4,nt,13,-3,-23,55*
O=C(CSc1nc(C2CCCCC2)nc2ccccc12)NCc1ccc2c(c1)OCO2,23,53*,-8,-10,13,23
Cc1cc2cc(C=C(C#N)C#N)c(Cl)nc2cc1C,60*,25,18,-17,1,2
O=C(N/N=C/c1ccc(-c2ccccc2[N+](=O)[O-])o1)[C@H]1C[C@@H]1c1ccccc1,18,90*,10,18,-8,-32
O=C(Oc1ccccc1/C=C\C(=O)c1cc2ccccc2o1)c1cccc(F)c1,26,79*,28,-6,2,-28
Cc1noc(C)c1COc1ccc(C(=O)NNC(=O)c2ccccc2O)cc1,nt,nt,7,-5,nt,-6
COc1ccc2nc(N/C(=N/S(=O)(=O)c3cccs3)c3ccccc3Cl)sc2c1,19,-4,3,-7,25,9
O=C(NCc1ccc2c(c1)OCO2)C1CCN(c2ccc(S(=O)(=O)N3CCCC3)cc2)CC1,27,97*,1,4,-25,23
CCCOc1ccc(C(=O)Nc2ccc(S(=O)(=O)N3CCN(C)CC3)cc2)cc1,21,nt,17,-18,-3,4
CCCc1cc(N2CCN(C(=O)c3ccco3)CC2)n2c(nc3ccccc32)c1C#N,5,71*,-21,-20,3,7
O=C(NCCN1CCOCC1)c1sc2cc(Cl)ccc2c1Cl,-1,nt,27,-21,5,20
O=S(=O)(c1ccc2c(c1)OCCO2)N1CCN(Cc2ccccc2)CC1,16,5,17,-6,-5,18
CCC(=O)c1ccc(OCC(O)Cn2nc(C)c(Br)c2C)cc1 (configuration not stated),-8,nt,22,-5,4,11
O=C(COC(=O)Cc1cccc(C(F)(F)F)c1)Nc1ccc2c(c1)OCCO2,19,65*,15,11,?,-1
CC(C)NC(=O)c1sc2nc3c(c(-c4cccs4)c2c1N)CN(C)CC3,18,5,3,-2,-4,56*
CC(OC(=O)C1=COCCO1)C(=O)Nc1ncc(Cl)cc1Cl (configuration not stated),nt,nt,13,nt,nt,nt
Cc1cc(NCCN2CCOCC2)n2nc(C)c(-c3ccc(Cl)cc3)c2n1,11,94*,18,-32,15,10
OCC1(Cc2ccccc2)CCN(Cc2ccccn2)CC1,-2,-4,13,9,-30,nt
CCC(=O)NC(c1ccco1)c1cc(Cl)c2cccnc2c1O (configuration not stated),8,15,-25,-34,90*,63*
c1ccc(-c2nnc(-c3ccccn3)nc2NC2CCCCC2)cc1,19,100*,5,-45,16,54

# Screening data: PubChem BioAssay, several laboratories
